From ChEMBL document CHEMBL2040768, “Synthesis, antimicrobial and cytotoxic activities of sulfone linked bis heterocycles” (Eur J Med Chem, 2012)
Active and inactive are the calls of the source. The calls are words filed in the database; no cut-off is given here.

Experiments:
Pseudomonas aeruginosa [1] = experiment: Antibacterial activity against Pseudomonas aeruginosa at 100 ug/ml after 24 hrs by agar well diffusion method; assay type: functional; conditions: read-out: DIZ
In short: (§1)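 Agar well diffusion. Nutrient plates swabbed with 24 h broth culture of the bacterium; 6 mm wells bored and loaded with DMSO solutions of compound (wells at 50 and 100 per well). Chloramphenicol positive control, DMSO negative control. Plates held 37 °C, 24 h; inhibition zone diameter (mm) measured, mean of duplicates.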

A549 = experiment: Cytotoxicity against human A549 cells up to 0.2 mM after 72 hrs by MTT assay
Bacillus subtilis [2] = experiment: Antibacterial activity against Bacillus subtilis at 100 ug/ml after 24 hrs by agar well diffusion method; assay type: functional; conditions: read-out: DIZ; in short: as §1
Pseudomonas aeruginosa [3] = experiment: Antibacterial activity against Pseudomonas aeruginosa at 50 ug/ml after 24 hrs by agar well diffusion method; assay type: functional; conditions: read-out: DIZ; in short: as §1
Penicillium chrysogenum [4] = experiment: Antifungal activity against Penicillium chrysogenum at 100 ug/ml after 48 hrs by agar well diffusion method; assay type: functional; conditions: read-out: DIZ
In short: (§2)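 Fungal agar well diffusion. Plates swabbed with fungal culture, 6 mm wells filled with DMSO solutions of compound (50 and 100 per well). Ketoconazole positive and DMSO negative controls. Plates incubated 28 °C for 48 h; zone of inhibition diameter (mm) read, average of duplicates.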

Staphylococcus aureus [5] = experiment: Antibacterial activity against Staphylococcus aureus at 100 ug/ml after 24 hrs by agar well diffusion method; assay type: functional; conditions: read-out: DIZ; in short: as §1
Klebsiella pneumoniae [6] = experiment: Antibacterial activity against Klebsiella pneumoniae at 50 ug/ml after 24 hrs by agar well diffusion method; assay type: functional; conditions: read-out: DIZ; in short: as §1
Bacillus subtilis [7] = experiment: Antibacterial activity against Bacillus subtilis at 50 ug/ml after 24 hrs by agar well diffusion method; assay type: functional; conditions: read-out: DIZ; in short: as §1
Penicillium chrysogenum [8] = experiment: Antifungal activity against Penicillium chrysogenum at 50 ug/ml after 48 hrs by agar well diffusion method; assay type: functional; conditions: read-out: DIZ; in short: as §2
Klebsiella pneumoniae [9] = experiment: Antibacterial activity against Klebsiella pneumoniae at 100 ug/ml after 24 hrs by agar well diffusion method; assay type: functional; conditions: read-out: DIZ; in short: as §1
Aspergillus niger [10] = experiment: Antifungal activity against Aspergillus niger at 50 ug/ml after 48 hrs by agar well diffusion method; assay type: functional; conditions: read-out: DIZ; in short: as §2
Staphylococcus aureus [11] = experiment: Antibacterial activity against Staphylococcus aureus at 50 ug/ml after 24 hrs by agar well diffusion method; assay type: functional; conditions: read-out: DIZ; in short: as §1
Aspergillus niger [12] = experiment: Antifungal activity against Aspergillus niger at 100 ug/ml after 48 hrs by agar well diffusion method; assay type: functional; conditions: read-out: DIZ; in short: as §2

Row | Structure (SMILES) | zone of inhibition at 100 µg/mL (Pseudomonas aeruginosa [1]) [mm] | Activity (A549) | zone of inhibition at 100 µg/mL (Bacillus subtilis [2]) [mm] | zone of inhibition at 50 µg/mL (Pseudomonas aeruginosa [3]) [mm] | zone of inhibition at 100 µg/mL (Penicillium chrysogenum [4]) [mm] | zone of inhibition at 100 µg/mL (Staphylococcus aureus [5]) [mm] | zone of inhibition at 50 µg/mL (Klebsiella pneumoniae [6]) [mm] | zone of inhibition at 50 µg/mL (Bacillus subtilis [7]) [mm] | zone of inhibition at 50 µg/mL (Penicillium chrysogenum [8]) [mm] | zone of inhibition at 100 µg/mL (Klebsiella pneumoniae [9]) [mm] | zone of inhibition at 50 µg/mL (Aspergillus niger [10]) [mm] | zone of inhibition at 50 µg/mL (Staphylococcus aureus [11]) [mm] | zone of inhibition at 100 µg/mL (Aspergillus niger [12]) [mm]
1 | O=S(=O)(Cc1nnc(CS(=O)(=O)c2c[nH]nc2S(=O)(=O)c2ccc(Cl)cc2)o1)Nc1ccc(Cl)cc1 | 21 | inactive | 22 | 19 | 24 | 23 | 23 | 21 | 21 | 24 | 20 | 20 | 23
2 | O=S(=O)(Cc1nnc(CS(=O)(=O)C2CNN=C2S(=O)(=O)c2ccc(Cl)cc2)o1)Nc1ccc(Cl)cc1 (stereo unspecified) | 19 | inactive | 20 | 17 | 24 | 18 | 22 | 17 | 22 | 24 | 20 | 17 | 23
3 | O=S(=O)(Cc1nnc(CS(=O)(=O)c2c[nH]cc2S(=O)(=O)c2ccccc2)s1)Nc1ccccc1 | 15 | inactive | 20 | 14 | 20 | 17 | 20 | 18 | 17 | 22 | 16 | 15 | 18
4 | Cc1ccc(NS(=O)(=O)Cc2nnc(CS(=O)(=O)/C=C/S(=O)(=O)c3ccc(C)cc3)n2N)cc1 | 17 | inactive | 25 | 15 | 25 | 22 | 25 | 23 | 22 | 27 | 19 | 20 | 23
5 | Cc1ccc(NS(=O)(=O)Cc2nnc(CS(=O)(=O)C3CNN=C3S(=O)(=O)c3ccc(C)cc3)s2)cc1 (stereo unspecified) | 13 | inactive | 16 | 11 | 16 | 13 | 16 | 14 | 13 | 18 | 11 | 11 | 14
6 | O=S(=O)(Cc1nnc(CS(=O)(=O)c2c[nH]cc2S(=O)(=O)c2ccc(Cl)cc2)s1)Nc1ccc(Cl)cc1 | 25 | inactive | 29 | 23 | 33 | 27 | 29 | 27 | 30 | 30 | 29 | 26 | 31
7 | O=S(=O)(Cc1nnc(CS(=O)(=O)c2c[nH]nc2S(=O)(=O)c2ccccc2)s1)Nc1ccccc1 | 12 | inactive | 17 | 10 | 19 | 17 | 14 | 15 | 16 | 16 | 15 | 16 | 17
